# Data published in ChEMBL document CHEMBL4229515, “A novel synthesis of 2-arylbenzimidazoles in molecular sieves-MeOH system and their antitubercular activity” (Bioorg Med Chem, 2018).
# Key:
# [1] = tested on: Mus musculus; experiment: Acute toxicity in Swiss albino mouse assessed as effect on cholesterol levels at 300 mg/kg, po after 7 days (reference value: 89.73 +/- 10.76 mg/dL); format: organism-based; settings: in vivo, 168 h
# [2] = tested on: Mus musculus; experiment: Acute toxicity in Swiss albino mouse assessed as effect on relative brain weight at 5 to 1000 mg/kg, po after 7 days; format: organism-based; settings: in vivo, 168 h
# Outline: (§1)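 Single acute oral dose of 5, 50, 300 or 1000 mg/kg body weight, with an untreated control group; n=6 mice per group. Animals observed for 7 days for morbidity, mortality, behaviour and body weight. At the end, blood and serum were analysed, and organs were examined grossly with absolute and relative weights. Data are mean±SE; P<0.05 was taken as significant versus control and the lower-dose groups.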
# [3] = tested on: Mus musculus; experiment: Acute toxicity in Swiss albino mouse assessed as effect on GSH levels per mg of tissue protein at 300 mg/kg, po after 7 days (reference value: 17.64 +/- 1.03 micromol); format: organism-based; settings: in vivo, 168 h
# [4] = tested on: Mus musculus; experiment: Acute toxicity in Swiss albino mouse assessed as effect on haemoglobin levels at 50 mg/kg, po after 7 days (reference value: 12.29 +/- 0.53 g/dL); format: organism-based; settings: in vivo, 168 h
# [5] = tested on: Mus musculus; experiment: Acute toxicity in Swiss albino mouse assessed as effect on WBC count at 50 mg/kg, po after 7 days (reference value: 7.47 +/- 1.61 10^3/mm3); format: organism-based; settings: in vivo, 168 h
# [6] = tested on: Mus musculus; experiment: Acute toxicity in Swiss albino mouse assessed as effect on serum protein levels at 1000 mg/kg, po after 7 days (reference value: 0.10 +/- 0.004 mg/mL); format: organism-based; settings: in vivo, 168 h
# [7] = tested on: Mus musculus; experiment: Acute toxicity in Swiss albino mouse assessed as effect on MDA levels per mg of tissue protein at 5 mg/kg, po after 7 days (reference value: 0.24 +/- 0.05 nmol); format: organism-based; settings: in vivo, 168 h
# [8] = tested on: Mus musculus; experiment: Acute toxicity in Swiss albino mouse assessed as effect on RBC count at 50 mg/kg, po after 7 days (reference value: 7.61 +/- 0.54 10^6/mm3); format: organism-based; settings: in vivo, 168 h
# [9] = tested on: Mus musculus; experiment: Acute toxicity in Swiss albino mouse assessed as effect on tissue protein levels at 1000 mg/kg, po after 7 days (reference value: 0.06 +/- 0.004 mg/mL); format: organism-based; settings: in vivo, 168 h
# [10] = tested on: Mus musculus; experiment: Acute toxicity in Swiss albino mouse assessed as effect on GSH levels per mg of tissue protein at 1000 mg/kg, po after 7 days (reference value: 17.64 +/- 1.03 micromol); format: organism-based; settings: in vivo, 168 h
# [11] = tested on: Mus musculus; experiment: Acute toxicity in Swiss albino mouse assessed as effect on absolute heart weight at 5 to 1000 mg/kg, po after 7 days; format: organism-based; settings: in vivo, 168 h; outline: as §1
# [12] = tested on: Mus musculus; experiment: Acute toxicity in Swiss albino mouse assessed as effect on GSH levels per mg of tissue protein at 5 mg/kg, po after 7 days (reference value: 17.64 +/- 1.03 micromol); format: organism-based; settings: in vivo, 168 h
# [13] = Lipophilicity, log P of the compound; format: physicochemical; settings: octanol/water; read-out: logP
# [14] = tested on: Mus musculus; experiment: Acute toxicity in Swiss albino mouse assessed as effect on triglyceride levels at 5 mg/kg, po after 7 days (reference value: 45.21 +/- 2.95 mg/dL); format: organism-based; settings: in vivo, 168 h
# [15] = tested on: Mycobacterium tuberculosis; experiment: Antimycobacterial activity against Mycobacterium tuberculosis H37Rv by BACTEC 460 radiometric method; format: functional
# Outline: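 Radiometric BACTEC assay against the H37Rv strain, run per a previously reported method. Positive controls were rifampicin, streptomycin and isoniazid. The MIC was read in µM.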
# [16] = tested on: Mus musculus; experiment: Acute toxicity in Swiss albino mouse assessed as effect on triglyceride levels at 300 mg/kg, po after 7 days (reference value: 45.21 +/- 2.95 mg/dL); format: organism-based; settings: in vivo, 168 h
# [17] = tested on: Mus musculus; experiment: Acute toxicity in Swiss albino mouse assessed as effect on ALKP levels at 50 mg/kg, po after 7 days (reference value: 219.20 +/- 5.9 U/L); format: organism-based; settings: in vivo, 168 h
# [18] = tested on: Mus musculus; experiment: Acute toxicity in Swiss albino mouse assessed as effect on SGPT levels at 5 mg/kg, po after 7 days (reference value: 16.08 +/- 1.38 U/L); format: organism-based; settings: in vivo, 168 h
# [19] = tested on: Mus musculus; experiment: Acute toxicity in Swiss albino mouse assessed as effect on relative spleen weight at 5 to 1000 mg/kg, po after 7 days; format: organism-based; settings: in vivo, 168 h; outline: as §1
# [20] = tested on: Mus musculus; experiment: Acute toxicity in Swiss albino mouse assessed as effect on haemoglobin levels at 5 mg/kg, po after 7 days (reference value: 12.29 +/- 0.53 g/dL); format: organism-based; settings: in vivo, 168 h
# [21] = tested on: Mus musculus; experiment: Acute toxicity in Swiss albino mouse assessed as effect on ALKP levels at 1000 mg/kg, po after 7 days (reference value: 219.20 +/- 5.9 U/L); format: organism-based; settings: in vivo, 168 h
# [22] = tested on: Mus musculus; experiment: Acute toxicity in Swiss albino mouse assessed as effect on SGOT levels at 5 mg/kg, po after 7 days (reference value: 15.11 +/- 1.25 U/L); format: organism-based; settings: in vivo, 168 h
# [23] = tested on: Mus musculus; experiment: Acute toxicity in Swiss albino mouse assessed as effect on cholesterol levels at 5 mg/kg, po after 7 days (reference value: 89.73 +/- 10.76 mg/dL); format: organism-based; settings: in vivo, 168 h
# [24] = tested on: Mus musculus; experiment: Acute toxicity in Swiss albino mouse assessed as effect on RBC count at 1000 mg/kg, po after 7 days (reference value: 7.61 +/- 0.54 10^6/mm3); format: organism-based; settings: in vivo, 168 h
# [25] = tested on: Mus musculus; experiment: Acute toxicity in Swiss albino mouse assessed as effect on haemoglobin levels at 1000 mg/kg, po after 7 days (reference value: 12.29 +/- 0.53 g/dL); format: organism-based; settings: in vivo, 168 h
# [26] = tested on: Mus musculus; experiment: Acute toxicity in Swiss albino mouse assessed as effect on body weight at 1000 mg/kg, po after 7 days (reference value: 28.25 +/- 0.54 g); format: organism-based; settings: in vivo, 168 h
# [27] = tested on: Mus musculus; experiment: Acute toxicity in Swiss albino mouse assessed as effect on SGOT levels at 300 mg/kg, po after 7 days (reference value: 15.11 +/- 1.25 U/L); format: organism-based; settings: in vivo, 168 h
# [28] = tested on: Mus musculus; experiment: Acute toxicity in Swiss albino mouse assessed as effect on serum protein levels at 5 mg/kg, po after 7 days (reference value: 0.10 +/- 0.004 mg/mL); format: organism-based; settings: in vivo, 168 h
# [29] = biological target: DNA gyrase subunit A/DNA gyrase subunit B (Mycobacterium tuberculosis (strain ATCC 25618 / H37Rv), UniProt P9WG45+P9WG47); experiment: Inhibition of Mycobacterium tuberculosis DNA gyrase supercoiling activity using relaxed pBR322 as substrate after 30 mins by agarose gel electrophoresis; format: protein-complex assay
# DNA gyrase subunit A/DNA gyrase subunit B, sequence (P9WG45 whole entry): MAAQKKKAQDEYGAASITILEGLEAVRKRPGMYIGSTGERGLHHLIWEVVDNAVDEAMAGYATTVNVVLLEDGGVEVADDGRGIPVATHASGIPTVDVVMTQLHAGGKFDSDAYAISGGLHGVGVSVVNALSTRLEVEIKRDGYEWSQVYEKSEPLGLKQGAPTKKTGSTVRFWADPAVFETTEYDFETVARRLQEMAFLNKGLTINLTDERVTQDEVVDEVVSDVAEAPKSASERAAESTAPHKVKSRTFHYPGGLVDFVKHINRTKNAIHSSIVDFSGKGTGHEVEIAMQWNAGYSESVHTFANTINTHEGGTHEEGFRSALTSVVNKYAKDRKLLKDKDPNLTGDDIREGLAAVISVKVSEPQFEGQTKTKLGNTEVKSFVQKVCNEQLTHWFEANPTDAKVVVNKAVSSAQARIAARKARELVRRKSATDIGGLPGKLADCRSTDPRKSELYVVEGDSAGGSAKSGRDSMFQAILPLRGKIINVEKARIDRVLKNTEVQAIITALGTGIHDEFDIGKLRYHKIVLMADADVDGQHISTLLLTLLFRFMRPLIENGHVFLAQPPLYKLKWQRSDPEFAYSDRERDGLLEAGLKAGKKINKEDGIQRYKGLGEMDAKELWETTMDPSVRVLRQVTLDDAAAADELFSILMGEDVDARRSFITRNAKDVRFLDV
# DNA gyrase subunit A/DNA gyrase subunit B, sequence (P9WG47 whole entry): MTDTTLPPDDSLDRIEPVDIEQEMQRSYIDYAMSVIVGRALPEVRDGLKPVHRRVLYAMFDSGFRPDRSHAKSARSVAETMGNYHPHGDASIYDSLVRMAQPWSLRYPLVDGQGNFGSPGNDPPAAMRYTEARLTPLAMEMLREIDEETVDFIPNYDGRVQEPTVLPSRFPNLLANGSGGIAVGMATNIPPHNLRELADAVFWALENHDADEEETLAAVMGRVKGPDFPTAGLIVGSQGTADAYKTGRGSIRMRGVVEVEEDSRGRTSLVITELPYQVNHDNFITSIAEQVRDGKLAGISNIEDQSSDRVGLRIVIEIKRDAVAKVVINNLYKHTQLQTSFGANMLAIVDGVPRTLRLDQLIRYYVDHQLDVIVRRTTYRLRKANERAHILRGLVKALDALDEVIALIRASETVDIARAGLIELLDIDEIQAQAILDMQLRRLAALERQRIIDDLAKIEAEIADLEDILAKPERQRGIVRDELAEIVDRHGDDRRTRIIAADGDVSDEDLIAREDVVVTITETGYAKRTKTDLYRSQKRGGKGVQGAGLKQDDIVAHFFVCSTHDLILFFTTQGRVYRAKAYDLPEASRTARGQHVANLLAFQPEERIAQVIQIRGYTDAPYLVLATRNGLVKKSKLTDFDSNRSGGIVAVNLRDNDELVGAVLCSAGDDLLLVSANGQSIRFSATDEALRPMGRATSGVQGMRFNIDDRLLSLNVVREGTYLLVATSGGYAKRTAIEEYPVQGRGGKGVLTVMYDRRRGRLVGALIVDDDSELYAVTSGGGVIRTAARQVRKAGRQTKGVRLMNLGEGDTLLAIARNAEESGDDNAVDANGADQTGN
# [30] = tested on: Mus musculus; experiment: Acute toxicity in Swiss albino mouse assessed as effect on triglyceride levels at 50 mg/kg, po after 7 days (reference value: 45.21 +/- 2.95 mg/dL); format: organism-based; settings: in vivo, 168 h
# [31] = tested on: Mus musculus; experiment: Acute toxicity in Swiss albino mouse assessed as effect on absolute kidney weight at 5 to 1000 mg/kg, po after 7 days; format: organism-based; settings: in vivo, 168 h; outline: as §1
# [32] = tested on: Mus musculus; experiment: Acute toxicity in Swiss albino mouse assessed as effect on relative liver weight at 5 to 300 mg/kg, po after 7 days; format: organism-based; settings: in vivo, 168 h; outline: as §1
# [33] = tested on: Mus musculus; experiment: Acute toxicity in Swiss albino mouse assessed as effect on triglyceride levels at 1000 mg/kg, po after 7 days (reference value: 45.21 +/- 2.95 mg/dL); format: organism-based; settings: in vivo, 168 h
# [34] = tested on: Mus musculus; experiment: Acute toxicity in Swiss albino mouse assessed as effect on cholesterol levels at 50 mg/kg, po after 7 days (reference value: 89.73 +/- 10.76 mg/dL); format: organism-based; settings: in vivo, 168 h
structure (smiles),measurement,setting,value
COc1ccc2c(c1)nc(-c1ccccc1OC)n2Cc1ccccc1OC,Activity,[1],97.14 mg/dL
same,Activity,[2],Non-Toxic
same,Activity,[3],19.37 µmol
same,Activity,[4],11.45 g/dL
same,Activity,[5],6.33 10^3/mm3
same,Activity,[6],0.09 mg/mL
same,Activity,[7],0.26 nmol
same,Activity,[8],7.44 10^6/mm3
same,Activity,[9],0.05 mg/mL
same,Activity,[10],19.34 µmol
same,Activity,[11],Non-Toxic
same,Activity,[12],15.6 µmol
same,logP,[13],4.45
same,Activity,[14],48.61 mg/dL
same,MIC,[15],16 µM
same,Activity,[16],43.04 mg/dL
same,Activity,[17],171.7 U/L
same,Activity,[18],15.26 U/L
same,Activity,[19],Non-Toxic
same,Activity,[20],10.81 g/dL
same,Activity,[21],118.06 U/L
same,Activity,[22],11.96 U/L
same,Activity,[23],91.48 mg/dL
same,Activity,[24],7.33 10^6/mm3
same,Activity,[25],9.68 g/dL
same,Activity,[26],22.86 g
same,Activity,[27],11.11 U/L
same,Activity,[28],0.09 mg/mL
same,IC50,[29],358 µM
same,Activity,[30],41.98 mg/dL
same,Activity,[31],Non-Toxic
same,Activity,[32],Non-Toxic
same,Activity,[33],57.01 mg/dL
same,Activity,[34],85.13 mg/dL
